Diuretic activity data for 50 compounds are collected here from ChEMBL document CHEMBL1121573, “2-(Aminomethyl)phenols, a new class of saluretic agents. 1. Effects of nuclear substitution” (J Med Chem, 1980).

The test system of data set [1] is Canis familiaris. The experiment in a line: Compound administered intravenously at a dose of 5 mg/kg was evaluated for salidiuretic activity measured as sodium ion excretion in Dog; Value ranges from 100-249. The format is ADME, organism-based, Canis lupus familiaris, Urine. Details: dose 5 mg/kg, route intravenous. The note with it: in vivo, iv. In short, it runs like this: (§1)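 Conditioned female mongrel dogs, postabsorptive, water-loaded (500 mL po) 1 h before sodium pentobarbital anesthesia (30 mg/kg iv). Bladder catheter; creatinine 4 g sc; phosphate–mannitol buffer pH 7.4 infused (3.0 mL/min) throughout. […] Urine Na+ measured; response scored 0–6.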

For data set [2], the system named is Rattus norvegicus. Nature of the data set: Evaluated for salidiuretic activity measured as sodium ion excretion in Rat, administered orally at a dose of 50 mg/kg. The data set is classed as functional, Urine. The note with it: route oral. Details: unit not given beside the values. In short, it runs like this: (§2)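 Female Charles-River rats (150–170 g), overnight on sugar diet with water ad libitum. Compound dissolved in DMF, diluted with water containing Tween 80 (final 4% DMF), given po in 5.0 mL; concurrent vehicle placebo. Three rats per metabolism cage; 0–5 h urine analysed for Na+, K+, Cl-. Values: mequiv × 100 per cage, geometric means of three cages per dose; scored 0–6 by Na+.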

For data set [3], the system named is Rattus norvegicus. Nature of the data set: Compound administered orally at a dose of 81 mg/kg was evaluated for salidiuretic activity measured as sodium ion excretion in Rat. The data set is classed as ADME, organism-based, Urine. Further details: dose 81 mg/kg, route oral; unit not given beside the values. Conditions: in vivo, po. In short, it runs like this: as §2

Data set [4] deals with Canis familiaris. The experiment in a line: Salidiuretic activity in dog following i.v. dosing at 5 mg/kg. The data set is classed as functional, Canis lupus familiaris, Urine. Conditions: route intravenous. Details: unit not given beside the values. Summed up:
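Conditioned female mongrel dogs, postabsorptive, got a 500 mL oral water load 1 h before pentobarbital anesthesia (30 mg/kg iv). After replicate 15-min control collections, compound was given as an iv stat injection.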

Data set [5] in a line: Compound administered orally at a dose of 5 mg/kg was evaluated for salidiuretic activity measured as sodium ion excretion in Rat. The format is organism-based. Further details: dose 5 mg/kg. Conditions: Urine. In short, it runs like this: as §2
Data set [6] in a line: Evaluated for salidiuretic activity measured as sodium ion excretion in Rat, administered orally at a dose of 16.5 mg/kg. The data set is classed as organism-based. Further details: dose 16.5 mg/kg. The note with it: Urine. Summed up: as §2
In data set [7] the test system is Canis familiaris. Nature of the data set: Compound administered intravenously at a dose of 5 mg/kg was evaluated for salidiuretic activity measured as sodium ion excretion in Dog. Conditions: in vivo, iv. Further details: dose 5 mg/kg, route intravenous. The data set is classed as ADME, organism-based, Canis lupus familiaris, Urine. Summed up: as §1
The subject of data set [8] is Canis familiaris. Nature of the data set: Compound administered intravenously was evaluated for salidiuretic activity measured as sodium ion excretion in Dog; Value ranges from 0-99. The note with it: in vivo, iv. The data set is classed as ADME, organism-based, Canis lupus familiaris, Urine. Summed up:
as §1

Data set [9] deals with Canis familiaris. Nature of the data set: Compound administered intravenously at a dose of 5 mg/kg was evaluated for salidiuretic activity measured as sodium ion excretion in Dog; Value ranges from 800-899. The data set is classed as ADME, organism-based, Canis lupus familiaris, Urine. Details: dose 5 mg/kg, route intravenous; unit not given beside the values. Conditions: in vivo, iv. In short, it runs like this: as §1

Data set [10] deals with Rattus norvegicus. Nature of the data set: Compound administered orally at a dose of 1 mg/kg was evaluated for salidiuretic activity measured as sodium ion excretion in Rat. The note with it: in vivo, po.

The structures appear in SMILES notation.

For the compound `CCCCc1cc(I)c(O)c(CN)c1.Cl`, the Diuretic activity in [1] is given as 100; in [2] it was less than 0.2; in data set [3], less than 0.3.
As for `Cc1cc(C)c(O)c(CN)c1C.Cl`, the Diuretic activity worked out at 250 in data set [4]; 1.8 in data set [2]; 0.4 in data set [5]; 2.4 in data set [3]; 0.6 in [6].
Turning to `CCc1c(Cl)c(C)c(Cl)c(O)c1CN.Cl`, the Diuretic activity was found to be 100 in [1]; 1.2 in data set [2]; 0.3 in data set [5]; 1.5 in [3]; 0.5 in [6].
Consider `CC(C)(C)c1cc(F)c(O)c(CN)c1.Cl`, for which the Diuretic activity was greater than 900 in [7], 3.3 in data set [2], 1.4 in data set [5] and 2.7 in data set [6].
For the compound `CCCc1cc(CN)c(O)c(OC)c1.Cl`, the Diuretic activity in [4] is recorded as 250.
Turning to `Cl.NCc1c(O)c(Cl)cc(Cl)c1O`, the Diuretic activity in [2] was found to be 1.2; in data set [5] it was 0.3; in [3] it was 1.5; in data set [8], 0; in [6], 0.5.
`Cc1c(Cl)c(C)c(CN)c(O)c1CN.Cl.Cl`: the Diuretic activity in data set [2] is less than 0.2; in [3], less than 0.3.
`CCC(C)c1cc(Cl)c(O)c(CN)c1.Cl` (stereo not given): the Diuretic activity in [2] was 3.6; in data set [5] it was 2.6; in data set [9] it was 800; in data set [6], 3.3; in data set [10] it was 0.7.
Regarding `Cl.NCc1cc(Cl)cc(F)c1O`, in data set [4], the Diuretic activity is listed as 250.
On to `Cc1cc(O)c(CN)c(C)c1C.Cl`, for which the Diuretic activity in [8] stood at 0.
For `Br.Cc1c(O)c(CN)c(Cl)c(C)c1Cl`, the Diuretic activity is reported as 100 in data set [1], less than 0.2 in data set [2] and less than 0.3 in data set [3].
With `NCc1c(O)ccc(Cl)c1Cl`, the Diuretic activity in data set [4] amounted to 250; in data set [2] it was 1.2; in [5], 0.3; in [3], 1.5; in data set [6], 0.5.
Consider `CCCc1cc(Cl)c(O)c(CN)c1.Cl`, for which the Diuretic activity is greater than 900 in [7], 3.3 in [2], 1.4 in data set [5] and 2.7 in data set [6].
Consider `COc1cc(Cl)c(Cl)c(CN)c1O.Cl`, for which the Diuretic activity in data set [1] came out at 100; in data set [2] it was 1.2; in data set [5], 0.3; in [3], 1.5; in data set [6], 0.5.
Regarding `Cl.NCc1cc(Cl)cc(I)c1O`, the Diuretic activity in data set [2] was determined as 1.8; in data set [5] it was 0.4; in data set [3] it was 2.4; in data set [9], 800; in [6], 0.6.
Regarding `COc1cc(C)cc(CN)c1O.Cl`, the Diuretic activity in data set [1] is listed as 100.
`CC(C)(C)c1cc(CN)c(O)c(C(C)(C)C)c1` came in with a Diuretic activity in data set [8] of 0.
In [1], `Cc1cc(CN)c(O)c(C(C)(C)C)c1.Cl` returned a Diuretic activity of 100.
Regarding `COc1c(C(C)(C)C)cc(I)c(O)c1CN.Cl`, the Diuretic activity was 2.4 in [2]; 0.5 in data set [5]; 2.9 in data set [3]; 800 in [9]; 1.4 in data set [6].
As for `Cc1cc(Cl)cc(CN)c1O.Cl`, in [1], the Diuretic activity is recorded as 100.
For `Cc1cc(Cl)c(C)c(CN)c1O.Cl`, the Diuretic activity in data set [8] worked out at 0.
As to `COc1c(Cl)c(OC)c(CN)c(O)c1I.Cl`, the Diuretic activity in data set [2] was 3.3; in data set [5] it was 1.4; in data set [9] it was 800; in [6] it was 2.7.
Regarding `Cc1cc(Cl)c(O)c(CN)c1.Cl`, the Diuretic activity in [1] came out at 100; in data set [2], 1.8; in data set [5], 0.4; in [3] it was 2.4; in data set [6], 0.6.
With `CCOC(=O)c1cc(I)c(O)c(CN)c1.Cl`, the Diuretic activity came out at 250 in data set [4], 1.8 in [2] and 2.4 in [3].
In data set [8], `Cc1c(Cl)cc(CN)c(O)c1C.Cl` returned a Diuretic activity of 0.
Regarding `CC(C)(c1ccccc1)c1ccc(O)c(CN)c1.Cl`, the Diuretic activity in data set [4] was found to be 250.
As to `CC(C)(C)c1cc(CN)c(O)c(C(F)(F)F)c1.Cl`, the Diuretic activity in [2] was found to be 3.3; in [5], 1.4; in data set [9] it was 800; in [6], 2.7.
`Cl.NCc1cc(CN)c(Cl)c(Cl)c1O` displayed a Diuretic activity in [8] of 0.
In the case of `CCC(C)(C)c1cc(I)c(O)c(CN)c1.Cl`, the Diuretic activity in data set [2] turned out to be 2.4; in data set [5] it was 0.5; in data set [3] it was 2.9; in data set [9], 800; in data set [6], 1.4.
On to `Cc1c(Br)c(C)c(CN)c(O)c1Br.Cl`, for which the Diuretic activity in data set [2] came to 3.3; in data set [5] it was 1.4; in data set [9] it was 800; in data set [6], 2.7.
For the compound `Cl.NCc1c(O)c(Cl)c(Cl)c(Cl)c1Cl`, the Diuretic activity stood at 250 in data set [4], 3.3 in data set [2], 1.4 in data set [5] and 2.7 in data set [6].
On to `Cl.NCc1cc(I)cc(I)c1O`, for which the Diuretic activity in data set [2] came out at 2.4; in [5] it was 0.5; in data set [3], 2.9; in data set [9], 800; in [6] it was 1.4.
As to `Cc1cc(N)c(C)c(CN)c1O.Cl.Cl`, in data set [8], the Diuretic activity is 0.
Consider `NCc1cc(Cl)ccc1O`, for which the Diuretic activity in data set [4] stood at 250; in data set [2], 1.2; in data set [5], 0.3; in data set [3], 1.5; in data set [6], 0.5.
With `CC(C)Cc1cc(I)c(O)c(CN)c1.Cl`, the Diuretic activity was determined as 100 in data set [1]; 1.2 in data set [2]; 0.3 in [5]; 1.5 in data set [3]; 0.5 in [6].
In the case of `Cl.NCc1cc(Cl)cc(C(=O)O)c1O`, the Diuretic activity in [4] is 250.
On the same count and under the same terms, as for `CCCc1cc(CN)c(O)c(CCC)c1.Cl`, the figure is 250.
For the compound `Cl.NCc1cc(Cl)c(Cl)c(Cl)c1O`, the Diuretic activity in data set [4] is 250; in data set [2], 3.3; in data set [5], 1.4; in data set [6], 2.7.
`CCCc1ccc(O)c(CN)c1.Cl`: the Diuretic activity in [4] amounted to 250.
Take `CCCc1cc(C(C)(C)C)cc(CN)c1O.Cl`: in data set [8], the Diuretic activity is given as 0.
Regarding `Cc1c(C)c(C)c(CN)c(O)c1C.Cl`, the Diuretic activity was determined as 250 in [4]; 2.4 in [2]; 0.5 in data set [5]; 2.9 in data set [3]; 1.4 in data set [6].
`CCCCc1cc(C)c(O)c(CN)c1.Cl` displayed a Diuretic activity in data set [1] of 100.
Consider `Cl.NCc1cc(Cl)cc(-c2ccccc2)c1O`, for which the Diuretic activity in data set [4] was 250.
Consider `CC(C)(C)c1c(Cl)cc(CN)c(O)c1Cl.Cl`, for which the Diuretic activity in [4] is 250; in [2], 2.4; in [5] it was 0.5; in data set [3], 2.9; in data set [6] it was 1.4.
On to `Cc1c(Cl)c(C(C)(C)C)c(Cl)c(O)c1CN.Cl`, for which the Diuretic activity in data set [2] came out at 2.4; in data set [5], 0.5; in [3], 2.9; in [6], 1.4.
Take `CC(C)(C)c1cc(CN)c(O)c(Oc2ccc(Cl)cc2)c1.Cl`: the Diuretic activity was 100 in data set [1]; 1.8 in [2]; 0.4 in [5]; 2.4 in data set [3]; 0.6 in data set [6].
In data set [4], `Cc1c(Cl)ccc(O)c1CN.Cl` showed a Diuretic activity of 250.
Take `Cl.NCc1c(O)c(Cl)cc(Cl)c1F`: the Diuretic activity in data set [2] amounted to 3.3; in data set [5] it was 1.4; in [9], 800; in data set [6], 2.7.
Regarding `CC(C)(C)CC(C)(C)c1cc(Cl)c(O)c(CN)c1.Cl`, the Diuretic activity in [8] is on record as 0.
In the case of `Cc1c(Cl)c(C)c(CN)c(O)c1Cl.Cl`, the Diuretic activity is 3.3 in data set [2], 1.4 in data set [5] and 2.7 in [6].
